SMILES strings stand for the structures. Calls of active or inactive are those of the source. The calls are words filed in the database; no cut-off is given here.

Format in all cases: protein-complex assay
The target in assay [1] is T1, MexXY/OprM (Pseudomonas aeruginosa (strain ATCC 15692 / DSM 22644 / CIP 104116 / JCM14847 / LMG 12228 / 1C / PRS 101 / PAO1)) (UniProt Q51487+Q9ZNG9+Q9ZNG8). The assay can be described thus: Inhibition of MexXY/OPRM in Pseudomonas aeruginosa C70 assessed as reduction in bacterial resistance to tobramycin by measuring tobramycin MIC at 80 ug/ml incubated for 24 to 48 hrs by broth microdilution method (reference value: 32 ug/ml).

Assay [2] deals with T1, MexXY/OprM (Pseudomonas aeruginosa (strain ATCC 15692 / DSM 22644 / CIP 104116 / JCM14847 / LMG 12228 / 1C / PRS 101 / PAO1)). The assay can be described thus: Inhibition of MexXY/OPRM in Pseudomonas aeruginosa AR48 assessed as reduction in bacterial resistance to tobramycin by measuring fold reduction in tobramycin MIC at 80 ug/ml incubated for 24 to 48 hrs by broth microdilution method.

For assay [3] the target is unchanged. Nature of the assay: Inhibition of MexXY/OPRM in Pseudomonas aeruginosa C61 assessed as reduction in bacterial resistance to tobramycin by measuring fold reduction in tobramycin MIC at 80 ug/ml incubated for 24 to 48 hrs by broth microdilution method.
Assay [4] has the same target. The assay can be described thus: Inhibition of MexXY/OPRM in Pseudomonas aeruginosa C9 assessed as bacterial growth up to 320 ug/ml incubated for 24 to 48 hrs by broth microdilution method. In outline: (§1)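 Broth microdilution per CLSI, with P. aeruginosa ATCC 27853 as reference strain, in 2-fold dilution series. Plates were incubated at 37°C and read for visible growth at 24 and 48 h. Berberine stock was in 50% DMSO/50% methanol, with final DMSO kept near 1%. Berberine was tested at 10–320 µg/ml, alone or at a fixed level with serial tobramycin.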

For assay [5] the target is unchanged. Nature of the assay: Inhibition of MexXY/OPRM in Pseudomonas aeruginosa C25 assessed as bacterial growth up to 320 ug/ml incubated for 24 to 48 hrs by broth microdilution method. In outline:
(§2)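 Broth microdilution following CLSI guidelines, with P. aeruginosa ATCC 27853 as reference strain. Berberine was tested at 2-fold concentrations from 10 to 320 µg/ml, dissolved in 50% DMSO/50% methanol, with the top concentration set to keep final DMSO close to 1%. Plates were incubated at 37°C and read for visible growth at 24 and 48 h.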

The target is the same in assay [6]. Nature of the assay: Inhibition of MexXY/OPRM in Pseudomonas aeruginosa C93 assessed as reduction in bacterial resistance to tobramycin by measuring fold reduction in tobramycin MIC at 80 ug/ml incubated for 24 to 48 hrs by broth microdilution method. In outline: (§3)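 Tobramycin MIC by CLSI broth microdilution at 37°C, read at 24 and 48 h, with and without a fixed berberine concentration selected from checkerboard assays. Berberine stock was in 50% DMSO/50% methanol, final DMSO about 1%. A 2-fold decrease in tobramycin MIC was scored as synergy.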

The target is the same in assay [7]. Nature of the assay: Inhibition of MexXY/OPRM in Pseudomonas aeruginosa C59 assessed as bacterial growth up to 320 ug/ml incubated for 24 to 48 hrs by broth microdilution method. In outline: as §2
Assay [8] shares this target. Nature of the assay: Inhibition of MexXY/OPRM in Pseudomonas aeruginosa K767 assessed as bacterial growth up to 320 ug/ml incubated for 24 to 48 hrs by broth microdilution method. In short, it runs like this: as §1
For assay [9] the target is unchanged. Nature of the assay: Inhibition of MexXY/OPRM in Pseudomonas aeruginosa C60 assessed as bacterial growth up to 320 ug/ml incubated for 24 to 48 hrs by broth microdilution method. In short, it runs like this:
as §2

The target is the same in assay [10]. The assay can be described thus: Inhibition of MexXY/OPRM in Pseudomonas aeruginosa C9 assessed as reduction in bacterial resistance to tobramycin by measuring tobramycin MIC at 80 ug/ml incubated for 24 to 48 hrs by broth microdilution method (reference value: 2 ug/ml). In outline:
as §1

Assay [11] shares this target. Nature of the assay: Inhibition of MexXY/OPRM in Pseudomonas aeruginosa C67 assessed as reduction in bacterial resistance to tobramycin by measuring tobramycin MIC at 80 ug/ml incubated for 24 to 48 hrs by broth microdilution method (reference value: 16 ug/ml).
Assay [12] has the same target. Nature of the assay: Inhibition of MexXY/OPRM in Pseudomonas aeruginosa C60 assessed as reduction in bacterial resistance to tobramycin by measuring fold reduction in tobramycin MIC at 80 ug/ml incubated for 24 to 48 hrs by broth microdilution method.
For assay [13] the target is unchanged. The assay can be described thus: Inhibition of MexXY/OPRM in Pseudomonas aeruginosa C86 assessed as reduction in bacterial resistance to tobramycin by measuring fold reduction in tobramycin MIC at 80 ug/ml incubated for 24 to 48 hrs by broth microdilution method. In outline:
as §3

For assay [14] the target is unchanged. The assay can be described thus: Inhibition of MexXY/OPRM in Pseudomonas aeruginosa C52 assessed as reduction in bacterial resistance to tobramycin by measuring tobramycin MIC at 80 ug/ml incubated for 24 to 48 hrs by broth microdilution method (reference value: >128 ug/ml).
Assay [15] has the same target. Nature of the assay: Inhibition of MexXY/OPRM in Pseudomonas aeruginosa C95 assessed as reduction in bacterial resistance to tobramycin by measuring increase in tobramycin-mediated bactericidal activity at 80 ug/ml in presence of 0.5XMIC tobramycin measured after 4 hrs by Time-kill curve analysis.
Assay [16] shares this target. Nature of the assay: Inhibition of MexXY/OPRM in Pseudomonas aeruginosa C86 assessed as reduction in bacterial resistance to tobramycin by measuring tobramycin MIC at 80 ug/ml incubated for 24 to 48 hrs by broth microdilution method (reference value: 128 ug/ml). In outline: as §1
Assay [17] has the same target. The assay can be described thus: Inhibition of MexXY/OPRM in Pseudomonas aeruginosa C70 assessed as reduction in bacterial resistance to tobramycin by measuring fold reduction in tobramycin MIC at 80 ug/ml incubated for 24 to 48 hrs by broth microdilution method.
The target is the same in assay [18]. The assay can be described thus: Inhibition of MexXY/OPRM in Pseudomonas aeruginosa C95 assessed as reduction in bacterial resistance to tobramycin by measuring log reduction in colony forming unit at 80 ug/ml in presence of 1XMIC to 2XMIC tobramycin measured after 24 hrs by Time-kill curve analysis.
Assay [19] shares this target. The assay can be described thus: Inhibition of MexXY/OPRM in Pseudomonas aeruginosa C73 assessed as bacterial growth up to 320 ug/ml incubated for 24 to 48 hrs by broth microdilution method. In outline: as §2
Assay [20] has the same target. Nature of the assay: Inhibition of MexXY/OPRM in Pseudomonas aeruginosa AR51 assessed as bacterial growth up to 320 ug/ml incubated for 24 to 48 hrs by broth microdilution method. In short, it runs like this:
as §2

For assay [21] the target is unchanged. Nature of the assay: Inhibition of MexXY/OPRM in Pseudomonas aeruginosa C52 assessed as bacterial growth up to 320 ug/ml incubated for 24 to 48 hrs by broth microdilution method. In short, it runs like this:
as §2

For assay [22] the target is unchanged. Nature of the assay: Inhibition of MexXY/OPRM in Pseudomonas aeruginosa AR61 assessed as reduction in bacterial resistance to tobramycin by measuring tobramycin MIC at 80 ug/ml incubated for 24 to 48 hrs by broth microdilution method (reference value: 0.125 ug/ml).
The target is the same in assay [23]. Nature of the assay: Inhibition of MexXY/OPRM in Pseudomonas aeruginosa C103 assessed as bacterial growth up to 320 ug/ml incubated for 24 to 48 hrs by broth microdilution method. In outline:
as §2

In the case of `COc1ccc2cc3[n+](cc2c1OC)CCc1cc2c(cc1-3)OCO2` [BERBERINE], the MIC in assay [1] was 8 µg/mL; in assay [10], 1 µg/mL; in assay [11], 16 µg/mL; in assay [14] it was 128 µg/mL; in assay [16], 16 µg/mL; in assay [22], 0.125 µg/mL. Also, the fold change (FC) in assay [2], in assay [3], in [6], in assay [12], in assay [13] and in assay [17] was more than 2 throughout. The inhibition entry in [4], in [5], in assay [7], in assay [8], in assay [9] and in [19] was “inactive” each time. The inhibition entry in [20], in [21] and in [23] was “inactive” throughout. For the same compound, in assay [15], the inhibition entry is “Active”. Moreover, in assay [18], the Activity was 2 log10CFU.

These data come from ChEMBL document CHEMBL4334451, “Natural Alkaloid Berberine Activity against Pseudomonas aeruginosa MexXY-Mediated Aminoglycoside Resistance: In Silico and in Vitro Studies” (J Nat Prod, 2019).
